# Results from ChEMBL document CHEMBL2034843, “3α-Hydroxymasticadienonic acid as an antiproliferative agent that impairs mitochondrial functions” (J Nat Prod, 2012).
# The source made the active and inactive calls. The calls are words filed in the database; no cut-off is given here.
# How the values were obtained:
# Rattus norvegicus [1] = species: Rattus norvegicus; experiment: Induction of mitochondrial dysfunction in Ca2+-stimulated rat liver mitochondria assessed as decrease in mitochondrial redox level at 10 uM after 15 mins by absorption spectrophotometric analysis in presence of N-ethylmaleimide; assay type: functional
# Summary of the method: (§1)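 Mitochondrial protein thiol oxidation assayed per Santos et al. after 15 min incubation of rat liver mitochondria (1 mg protein/mL, 20 °C, succinate/rotenone standard medium). Results as % reduced thiols, mean ± SD, four independent experiments.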
# Rattus norvegicus [2] = species: Rattus norvegicus; experiment: Induction of mitochondrial dysfunction in rat liver mitochondria assessed as decrease in mitochondrial redox level at 100 uM after 15 mins by absorption spectrophotometric analysis; assay type: functional; set-up: scale not given: the % may be the effect or the level left; summary of the method: as §1
# Rattus norvegicus [3] = species: Rattus norvegicus; experiment: Induction of mitochondrial dysfunction in rat liver mitochondria assessed as decrease in mitochondrial redox level at 100 uM after 15 mins by absorption spectrophotometric analysis in presence of 50 uM Ca2+; assay type: functional; set-up: scale not given: the % may be the effect or the level left; summary of the method: as §1
# Rattus norvegicus [4] = species: Rattus norvegicus; experiment: Hepatoprotective activity in rat liver mitochondria assessed as inhibition of Ca2+-induced mitochondrial swelling at 100 uM by spectrophotometric analysis; assay type: functional
# Summary of the method: (§2)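 Absorbance change at 540 nm of rat liver mitochondrial suspensions (1 mg protein/mL, 20 °C, succinate/rotenone energized, 250 mM sucrose, 10 mM HEPES pH 7.4, 1 mM phosphate); a fall in absorbance taken as swelling. Ca2+ at 50, 70 or 90 μM as specified, or omitted. Runs repeated at least four times.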
# Rattus norvegicus [5] = species: Rattus norvegicus; experiment: Induction of mitochondrial dysfunction in rat liver mitochondria assessed as increase in mitochondrial swelling at 10 uM by spectrophotometric analysis in presence of 70 uM Ca2+; assay type: functional; summary of the method: as §2
# Rattus norvegicus [6] = species: Rattus norvegicus; experiment: Induction of mitochondrial dysfunction in rat liver mitochondria assessed as increase in mitochondrial swelling at < 20 uM by spectrophotometric analysis in presence of 70 uM Ca2+; assay type: functional; summary of the method: as §2
# Rattus norvegicus [7] = species: Rattus norvegicus; experiment: Hepatoprotective activity in rat liver mitochondria assessed as inhibition of Ca2+-induced mitochondrial swelling at > 20 uM by spectrophotometric analysis; assay type: functional; summary of the method: as §2
# Rattus norvegicus [8] = species: Rattus norvegicus; experiment: Induction of mitochondrial dysfunction in rat liver mitochondria assessed as rapid accumulation of Ca2+ at 10 uM by spectrophotometric analysis; assay type: functional
# Summary of the method: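 Rat liver mitochondria, isolated by differential centrifugation in sucrose/HEPES/EGTA buffer, were incubated at 1 mg protein/mL and 20 °C. Ca2+ content of mitochondrial pellets was measured by atomic absorption spectroscopy.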
# Rattus norvegicus [9] = species: Rattus norvegicus; experiment: Induction of mitochondrial dysfunction in rat liver mitochondria assessed as Ca2+ accumulation at 10 uM after 1 to 2 mins by spectrophotometric analysis; assay type: functional
# Summary of the method: (§3)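 Ca2+ movements in rat liver mitochondria (1 mg protein/mL, 20 °C, succinate/rotenone medium) exposed to 70 μM Ca2+; Ca2+ in mitochondrial pellets measured by atomic absorption spectroscopy, uptake expressed per mg protein.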
# Rattus norvegicus [10] = species: Rattus norvegicus; experiment: Induction of mitochondrial dysfunction in rat liver mitochondria assessed as initial uptake of Ca2+ per mg protein at 100 uM measured immediately by spectrophotometric analysis; assay type: functional; summary of the method: as §3
# Rattus norvegicus [11] = species: Rattus norvegicus; experiment: Induction of mitochondrial dysfunction in rat liver mitochondria assessed as blockage of Ca2+ release at 100 uM by spectrophotometric analysis; assay type: functional; settings: in the assay text read “Ca2+ accumulation” for “Ca2+ release”; summary of the method: as §3
# Rattus norvegicus [12] = species: Rattus norvegicus; experiment: Induction of mitochondrial dysfunction in rat liver mitochondria assessed as cytochrome c release at 10 uM after 15 mins by Western blot analysis; assay type: functional
# Summary of the method: (§4)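 Mitochondria (1 mg protein/mL) held 15 min at 20 °C in standard succinate/rotenone medium with or without Ca2+, then centrifuged 13000g, 10 min, 4 °C. Supernatants concentrated, resolved by SDS-PAGE (15% for cyt c, 10% for AIF) and immunoblotted with mouse anti-cyt c or rabbit anti-AIF.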
# Rattus norvegicus [13] = species: Rattus norvegicus; experiment: Induction of mitochondrial dysfunction in rat liver mitochondria assessed as cytochrome c release at 100 uM after 15 mins by Western blot analysis; assay type: functional; summary of the method: as §4
# Rattus norvegicus [14] = species: Rattus norvegicus; experiment: Induction of mitochondrial dysfunction in rat liver mitochondria assessed as cytochrome c release at 10 uM after 15 mins by Western blot analysis in presence of Ca2+; assay type: functional; summary of the method: as §4
# Rattus norvegicus [15] = species: Rattus norvegicus; experiment: Induction of mitochondrial dysfunction in rat liver mitochondria assessed as cytochrome c release at 100 uM after 15 mins by Western blot analysis in presence of Ca2+; assay type: functional; summary of the method: as §4
# Rattus norvegicus [16] = species: Rattus norvegicus; experiment: Induction of mitochondrial dysfunction in rat liver mitochondria assessed as apoptosis inducing factor release at 10 uM after 15 mins by Western blot analysis; assay type: functional; summary of the method: as §4
# Rattus norvegicus [17] = species: Rattus norvegicus; experiment: Induction of mitochondrial dysfunction in rat liver mitochondria assessed as apoptosis inducing factor release at 100 uM after 15 mins by Western blot analysis; assay type: functional; summary of the method: as §4
# Rattus norvegicus [18] = species: Rattus norvegicus; experiment: Induction of mitochondrial dysfunction in rat liver mitochondria assessed as apoptosis inducing factor release at 10 uM after 15 mins by Western blot analysis in presence of Ca2+; assay type: functional; summary of the method: as §4
# Rattus norvegicus [19] = species: Rattus norvegicus; experiment: Induction of mitochondrial dysfunction in rat liver mitochondria assessed as apoptosis inducing factor release at 100 uM after 15 mins by Western blot analysis in presence of Ca2+; assay type: functional; summary of the method: as §4
# HeLa = experiment: Cytotoxicity against human HeLa cells after 72 hrs by trypan blue assay; assay type: functional, cell-based
# Summary of the method: (§5)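 Cells seeded at 4 × 10^4 per well, grown 24 h, then given fresh medium with a range of concentrations and kept a further 72 h at 37 °C in 5% CO2. Viability was read by trypan blue count. IC50 is the concentration giving 50% fewer cells than control cultures, as mean ± SD of at least four experiments. HeLa were grown in F-12 with 10% heat-inactivated FCS; A-431 and HepG2 in DMEM with 10% FBS.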
# HepG2 = experiment: Cytotoxicity against human HepG2 cells after 72 hrs by trypan blue assay; assay type: functional, cell-based; settings: HepG2, 72 h; summary of the method: as §5
# A-431 = experiment: Cytotoxicity against human A431cells after 72 hrs by trypan blue assay; assay type: functional, cell-based; settings: A-431, 72 h; summary of the method: as §5
# Rattus norvegicus [20] = species: Rattus norvegicus; experiment: Induction of mitochondrial bioenergetics dysfunction in rat liver mitochondria assessed as decrease in respiratory control index at 10 uM by using clark electrode; assay type: functional
# Summary of the method: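 Isolated rat liver mitochondria (1 mg protein/mL), 20 °C, sucrose/HEPES pH 7.4 medium with 5 mM succinate plus 1.25 μM rotenone and 1 mM phosphate. O2 uptake followed with a Clark electrode; 300 μM ADP added to start state 3. RCI = V3/V4 (state 3 over state 4 rate). Five experiments.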
# Rattus norvegicus [21] = species: Rattus norvegicus; experiment: Hepatoprotective activity in rat liver assessed as inhibition of colloid-osmotic mitochondrial swelling at 100 uM by spectrophotometric analysis in presence of 90 uM Ca2+; settings: Mitochondria
# Rattus norvegicus [22] = species: Rattus norvegicus; experiment: Hepatoprotective activity in rat liver mitochondria assessed as change in mitochondrial pyridine nucleotide redox level at 100 uM after 15 mins by fluorometric analysis in presence of Ca2+
# Rattus norvegicus [23] = species: Rattus norvegicus; experiment: Induction of mitochondrial dysfunction in rat liver mitochondria assessed as decrease in mitochondrial pyridine nucleotide redox level at 10 uM after 15 mins by fluorometric analysis in presence of Ca2+
compound,measurement,setting,value
C/C(=C/CC[C@H](C)[C@@H]1CC[C@]2(C)C3=CC[C@H]4C(C)(C)[C@H](O)CC[C@]4(C)[C@H]3CC[C@@]12C)C(=O)O,Activity,Rattus norvegicus [1],inactive
same,Activity,Rattus norvegicus [2],25%
same,Activity,Rattus norvegicus [3],25%
same,inhibition,Rattus norvegicus [4],Active
same,Activity,Rattus norvegicus [5],Active
same,Activity,Rattus norvegicus [6],Active
same,Activity,Rattus norvegicus [7],Active
same,Activity,Rattus norvegicus [8],Active
same,Activity,Rattus norvegicus [9],inactive
same,Activity,Rattus norvegicus [10],20 nmol
same,Activity,Rattus norvegicus [11],Active
same,Activity,Rattus norvegicus [12],inactive
same,Activity,Rattus norvegicus [13],inactive
same,Activity,Rattus norvegicus [14],Active
same,Activity,Rattus norvegicus [15],inactive
same,Activity,Rattus norvegicus [16],inactive
same,Activity,Rattus norvegicus [17],inactive
same,Activity,Rattus norvegicus [18],Active
same,Activity,Rattus norvegicus [19],inactive
same,IC50,HeLa,28.9 µM
same,IC50,HepG2,20.1 µM
same,IC50,A-431,40 µM
same,Activity,Rattus norvegicus [20],Active
same,inhibition,Rattus norvegicus [21],Active
same,Activity,Rattus norvegicus [22],Active
same,Activity,Rattus norvegicus [23],Active
